Laboratory results taken from publication PMC12177174 (iScience, 2025).
Where “and” joins values, the source holds several entries; their conditions need not be identical. Identical values can stand only once.

How the values were obtained:
[1] = Phase 1 Part 2; format: in vivo, homo sapiens
Outline: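 Healthy adults got test compound (5, 15 or 20 mg) or placebo once daily on day 1 and days 3–16. The first cohort had 6 active and 2 placebo; later cohorts had 8 active and 3 placebo, each starting with a 2:1 sentinel group. Participants were discharged day 19, with follow-up 6 ± 1 and 29 ± 2 days after the last dose. Events were graded by CTCAE, with investigator-assessed relatedness. Placebo was pooled.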

[2] = system: lung collagen deposition; conditions: cited from earlier work
[3] = system: CTX-1; experiment: Serum bone turnover biomarker CTX-1; format: in vivo, homo sapiens
Outline: (§1)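 Participants got test compound (5, 15 or 20 mg) or placebo once daily on day 1 and days 3–16. Serum was drawn at screening and pre-dose on days 1, 5, 7, 12 and 16, and on days 22 (±1) and 45 (±2), at the same time as baseline. CTX-1, P1NP and osteocalcin were measured by electrochemiluminescence immunoassay and BSAP by sandwich ELISA. Results are percent change from baseline versus pooled placebo.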

[4] = system: P1NP; experiment: Serum bone turnover biomarker P1NP; format: in vivo, homo sapiens; conditions: 15 mg QD for 14 days
Outline: as §1

[5] = system: AXIN2 mRNA; experiment: Target engagement: AXIN2 mRNA; format: in vivo, homo sapiens; conditions: skin
Outline: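 Hair follicles (2 mm micropunch) and skin biopsies (4 mm) were taken from the lower back of the head on day −1 and on day 16, 8 ± 2 h after the last of 14 consecutive once-daily doses. AXIN2 mRNA was measured by qRT-PCR and normalized to the geometric mean of HPRT1, IPO8 and POLR2A. Fold change from baseline was calculated by 2^−ΔΔCt, versus 8 pooled placebo participants.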

[6] = system: Wnt16; experiment: Serum high-throughput proteomics; format: in vivo, homo sapiens; conditions: study day 16
[7] = Human PK, dose-to-man and exposure predictions; conditions: 15 mg once daily
[8] = Pharmacokinetics Part 2, once daily oral dosing, plasma and urine; format: in vivo, homo sapiens
Outline: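 Oral test compound or placebo was given once each morning at 5, 15 or 20 mg on day 1 and days 3–16. Plasma was sampled over 48 h after the day 1 dose and after the day 16 dose, with troughs pre-dose on days 4, 5, 6, 9 and 12. Urine was collected in intervals on days 1 and 16. Quantitation was by LC-MS/MS after protein precipitation.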

Cc1cc(-c2nccc3c2ccn3CC(=O)Nc2ccc(-c3cnccn3)cn2)ccn1 [AZD5055]
Any TEAE leading to discontinuation of IMP ([1]; Part 2, 5 mg QD, N=8): 2 n (%) | Any TEAE leading to discontinuation of IMP ([1]; Part 2, 15 mg QD, N=9): 1 n (%) | Any TEAE possibly related to the IMP (as assessed by investigator) ([1]; Part 2 MAD pooled, N=26): 7 (26.9%) n (%) | Abdominal pain upper ([1]; Part 2 MAD pooled, n=26): 0 n (%) | Application site scab ([1]; Part 2 MAD pooled, n=26): 0 n (%) | Breath odor ([1]; Part 2 MAD pooled, n=26): 1 (3.8) n (%) | Cardiac disorders ([1]; Part 2 MAD pooled, n=26): 2 (7.7) n (%) | Coronavirus infection ([1]; Part 2 MAD pooled, n=26): 1 (3.8) n (%) | Cough ([1]; Part 2 MAD pooled, n=26): 0 n (%) | Dermatitis contact ([1]; Part 2 MAD pooled, n=26): 0 n (%) | Dizziness ([1]; Part 2 MAD pooled, n=26): 0 n (%) | Dysgeusia ([1]; Part 2 MAD pooled, n=26): 2 n (%) and 2 (7.7) n (%) | Epistaxis ([1]; Part 2 MAD pooled, n=26): 1 (3.8) n (%) | Erythema ([1]; Part 2 MAD pooled, n=26): 1 (3.8) n (%) | Eye disorders ([1]; Part 2 MAD pooled, n=26): 2 (7.7) n (%) | Folliculitis ([1]; Part 2 MAD pooled, n=26): 1 (3.8) n (%) | Gastrointestinal disorders ([1]; Part 2 MAD pooled, n=26): 1 (3.8) n (%) | General disorders and administration site conditions ([1]; Part 2 MAD pooled, n=26): 11 (42.3) n (%) | Headache ([1]; Part 2 MAD pooled, n=26): 5 (19.2) n (%) | Infections and infestations ([1]; Part 2 MAD pooled, n=26): 2 (7.7) n (%) | Injury, poisoning and procedural complications ([1]; Part 2 MAD pooled, n=26): 5 (19.2) n (%) | Limb injury ([1]; Part 2 MAD pooled, n=26): 1 (3.8) n (%) | Medical device site dermatitis ([1]; Part 2 MAD pooled, n=26): 11 (42.3) n (%) | Nasal discomfort ([1]; Part 2 MAD pooled, n=26): 1 (3.8) n (%) | Nausea ([1]; Part 2 MAD pooled, n=26): 0 n (%) | Nervous system disorders ([1]; Part 2 MAD pooled, n=26): 7 (26.9) n (%) | Participants with ≥1 TEAE ([1]; Part 2 MAD pooled, n=26): 21 (80.8%) n (%) and 21 (80.8) n (%) | Participants with ≥1 TEAE of grade 1 severity ([1]; Part 2 MAD pooled, n=26): 16 (61.5%) n (%) and 16 (61.5) n (%) | Participants with ≥1 TEAE of grade 2 severity ([1]; Part 2 MAD pooled, n=26): 5 (19.2%) n (%) and 5 (19.2) n (%) | Participants with ≥1 TEAE of grade 3 severity ([1]; Part 2 MAD pooled, n=26): 0 n (%) | Participants with ≥1 TESAE ([1]; Part 2 MAD pooled, n=26): 0 n (%) | Photophobia ([1]; Part 2 MAD pooled, n=26): 1 (3.8) n (%) | Post procedural erythema ([1]; Part 2 MAD pooled, n=26): 1 (3.8) n (%) | Post procedural inflammation ([1]; Part 2 MAD pooled, n=26): 1 (3.8) n (%) | Procedural pain ([1]; Part 2 MAD pooled, n=26): 2 (7.7) n (%) | Respiratory, thoracic and mediastinal disorders ([1]; Part 2 MAD pooled, n=26): 2 (7.7) n (%) | Sensation of foreign body ([1]; Part 2 MAD pooled, n=26): 1 (3.8) n (%) | Skin abrasion ([1]; Part 2 MAD pooled, n=26): 1 (3.8) n (%) | Skin and subcutaneous tissue disorders ([1]; Part 2 MAD pooled, n=26): 1 (3.8) n (%) | Suture rupture ([1]; Part 2 MAD pooled, n=26): 0 n (%) | Ventricular tachycardia ([1]; Part 2 MAD pooled, n=26): 2 (7.7) n (%) | Vessel puncture site haematoma ([1]; Part 2 MAD pooled, n=26): 0 n (%) | Vision blurred ([1]; Part 2 MAD pooled, n=26): 1 (3.8) n (%) | Vomiting ([1]; Part 2 MAD pooled, n=26): 0 n (%) | Wheezing ([1]; Part 2 MAD pooled, n=26): 0 n (%) | collagen deposition in the lungs [2]: reduced collagen deposition in the lungs | estimated increase in serum CTX-1 compared with the placebo group ([3]; 15 mg QD for 14 days): 17.5% | estimated increase in serum CTX-1 compared with the placebo group ([3]; 20 mg QD for 14 days): 32.8% | estimated decrease in serum P1NP compared with the placebo group [4]: 56.3% | reduction of median AXIN2 mRNA levels ([5]; 15 and 20 mg cohorts): 50%–60% | AXIN2 mRNA expression vs placebo-treated participants ([5]; all dose levels, after 14 consecutive days of dosing): significantly reduced from baseline | Serum Wnt16 levels [6]: reduced on study day 16 at the 15 and 20 mg AZD5055 dose levels | predicted continuous inhibition of Porcupine across the dosing interval [7]: > 75% | predicted trough AZD5055 concentration ([7]; 3-fold in vitro IC50): 0.023 µmol/L | Dose proportionality of systemic exposure ([8]; after 14 consecutive days of once daily treatment, 5-20 mg): increased in a dose-proportional manner | mean terminal half-life ([8]; following repeated once daily dosing): 12 to 17 h | AZD5055 dose excreted unchanged in urine ([8]; in vivo): Approximately 3% | mean renal clearance ([8]; in vivo): 0.2 to 0.3 L/h | Steady state conditions in plasma reached ([8]; once daily dosing): ≤ 5 doses | accumulation ratio ([8]; once daily dosing): ≤ 2
